Ba/F3 V617F tox = loss of viability in JAK2V617F-driven Ba/F3 cells. Ba/F3 EpoR-JAK2V617F viability, ATP luminescence. inhibition, % at 5.6 µM. hit rate 1.1% among 220,000. AID 1446;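 active = inhibition above the campaign mean plus 3 SD over all tested compounds, cut at about 24% in these data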;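 also: cytokine-independent growth of Ba/F3 cells driven by EpoR plus mutant JAK2; 0% = DMSO-treated cells and 100% = JAK inhibitor I control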
L major viab = inhibitors of Leishmania major promastigote growth; Leishmania major promastigotes, resazurin fluorescence viability; inhibition, % at 10 µM; hit rate 9% among 200,000; in the data active = inhibition above about 50%;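 also: promastigotes grown with compound for 44 hours at 28 °C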
BaF3 parental = parental Ba/F3 viability inhibition as JAK2V617F counter-screen; CellTiter-Glo ATP luminescence; AID 1486; inhibition, % at 5.6 µM; hit rate 1.1% among 220,000;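 active = inhibition above a per-campaign cutoff, the mean inhibition of all tested compounds plus 3 SD, cut at about 27% in these data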;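 also: 0% = DMSO wells and 100% = JAK Inhibitor I control wells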
APP transl inh = APP translation inhibition; SH-SY5Y APP 5'UTR-luciferase reporter, luminescence; inhibition, % at 2 µM; hit rate 0.82% among 190,000;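 active = inhibition above a set limit, derived from the sample mean plus 3 SD, cut at about 45% in these data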
MT stabilizer = microtubule stabilization, imaging screen; HeLa tubulin immunostaining HCS, 24 h; share of cells brighter than vehicle mean+2SD; % tubulin-high responders, % at 10 µM; hit rate 0.83% among 200,000; AID 2205;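 active = plate Z-score above 3 for both tubulin-high and condensed-nucleus cell shares, with cell loss under 80%, at 10 µM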;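 also: anti alpha tubulin signal scored within the nucleus-defined area of each cell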
b-catenin transl = alters nuclear translocation of beta-catenin in HeLa cells | immunofluorescence imaging | nuclear translocation activity, % at 5 µM | hit rate 0.3% among 190,000 | AID 1665;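 active = nuclear translocation activity above 50% at 5 µM, with a well cell count of 50 or more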;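 also: per-cell ratio of nuclear to cytoplasmic median beta-catenin stain intensity; plate controls were DMSO negative control for no effect and GSK-3 inhibitor IX positive control for full effect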
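Test system: human HeLa cells, endogenous beta-catenin. Times: 24 h compound exposure, 37°C. Measured by: beta-catenin immunofluorescence imaging with DAPI.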
* marks the source's active call; other numbers are inactive results; / = no result shown. An excerpt weighted towards active compounds, which were near 9.6% of everything screened.

SMILES	Ba/F3 V617F tox	L major viab	BaF3 parental	APP transl inh	MT stabilizer	b-catenin transl
Cc1cc(N/N=C/c2ccc(F)cc2)nc(-n2nc(C)cc2C)n1	3	/	1	/	/	-6
CCNc1nc(OC)nc(SCC(=O)Nc2ccccc2)n1	0	6	2	-5	13*	24
Cc1ccc(C)c(C(=O)OCC(=O)Nc2ccc(N3CCOCC3)cc2)c1	0	-4	1	14	4	-3
COc1ccc(CCNC(=O)C2CCCN(Cc3nc(-c4ccccc4C)oc3C)C2)cc1OC (centres undefined)	4	92*	5	2	14	/
Cc1ccc(S(=O)(=O)NCCCN2CCOCC2)c(C)c1	1	52*	3	0	5	3
Clc1ccc(Cn2ncc3c(NCc4ccccc4)ncnc32)c(Cl)c1	2	-7	2	13	17*	10
COc1cc(C2Nc3ccc4ncccc4c3C3=C2C(=O)CCC3)ccc1O (centres undefined)	1	-3	11	22	27*	-2
O=C(c1cc([N+](=O)[O-])cc([N+](=O)[O-])c1)N1CCCc2ccccc21	5	79*	1	4	3	-1
COc1ccc(-c2cc(-c3cccs3)c(C#N)c(SCC(=O)NCc3ccco3)n2)cc1	7	3	7	96*	20*	94*
O=S(=O)(Nc1cccnc1)c1ccc(Cl)cc1	-6	-3	1	-10	3	-5
C=CCN(c1ccccc1C(=O)O)S(=O)(=O)/C=C/c1ccccc1	3	-1	5	-12	3	-3
CS(=O)(=O)NNC(=O)c1csc(Cc2c(Cl)sc3ccc(Cl)cc23)n1	0	/	-2	/	/	0
NC(=S)N=Nc1c(O)n(Cc2ccc(Br)cc2)c2ccccc12	-1	10	1	58*	20	9
Cc1ccc(S(=O)(=O)NNC(=O)c2cc(C)cs2)cc1	-4	/	3	/	/	1
Cc1ccc(C)c(S(=O)(=O)N2CCN(C(=O)Cn3c(C(F)(F)F)nc4ccccc43)CC2)c1	-2	5	2	-3	4	-3
COc1ccc(CNC(=O)CN(Cc2ccc(F)cc2)C(=O)c2csnn2)cc1	2	20	2	-17	6	0
Cc1ccc(NC(=O)C2CC(=O)Nc3nc4ccccc4n32)c(C)c1 (centres undefined)	0	/	-5	/	/	0
O=C(CC1NCCc2ccccc21)Nc1ccc(Oc2ccccc2)cc1 (centres undefined)	3	99*	6	-4	5	2
CCOC(=O)C1(CC2CC2)CCN(Cc2ccc(OC)cc2F)CC1	-1	43	80*	9	3	2
O=C(Nc1ccc(Br)cc1)c1ccc(F)c(S(=O)(=O)NCc2cccs2)c1	8	-1	13	0	7	1
O=C(CCC1CCCC1)N1CCN(C(=O)C2CC2)CC1	2	-3	6	3	1	-2
CCS(=O)(=O)c1ccc(O)c(NC(=O)c2cc(OC)c(OC)c(OC)c2)c1	-2	1	-1	-5	5	-1
COCCNC(=S)N1CCc2cc(OC)c(OC)cc2C1c1cccs1 (centres undefined)	-1	12	8	-5	1	-4
CCn1c(SCC(=O)N2CCOCC2)nc2sc3c(c2c1=O)CCCC3	5	15	6	1	8	-4
COc1ccc(C(=O)N2CCN(c3cccc(Cl)c3)CC2)c(OC)c1	1	10	8	-11	44*	/
SMILES	Ba/F3 V617F tox	L major viab	BaF3 parental	APP transl inh	MT stabilizer	b-catenin transl
CN1C(=O)CC(C(=O)Nc2ccccc2F)SC1=Nc1ccc2c(c1)OCO2 (centres undefined)	-2	4	6	-6	2	-3
CC(c1ccccc1)C(Cc1nc2ccccc2[nH]1)c1nc2ccccc2[nH]1 (centres undefined)	-3	95*	3	-1	3	-4
O=C(N/N=C/c1ccccn1)c1cccc([N+](=O)[O-])c1	2	77*	5	2	2	-2
COc1ccc(C(=O)N[C@H](C(=O)Nc2ccc(S(=O)(=O)N3CCOCC3)cc2)C(C)C)cc1	2	/	3	/	/	2
O=[N+]([O-])c1ccc(NCCNS(=O)(=O)c2ccccc2)cc1	-3	-1	4	32	2	-2
CC1CC(C)CN(CCC(=O)Nc2cccc(Cl)c2)C1 (centres undefined)	2	83*	6	-12	1	0
O=[N+]([O-])c1cccc(-c2nc(-c3cccs3)c(-c3cccs3)[nH]2)c1	-5	16	-1	-4	2	0
C=CCNC(=S)NCc1cccnc1	-2	80*	6	12	1	/
CC(=O)Nc1ccc(N2CCN(Cc3ccccc3F)CC2)cc1	-1	50*	7	-10	2	/
O=C(NCc1ccco1)C1CCN(c2ccc(S(=O)(=O)N3CCOCC3)cc2[N+](=O)[O-])CC1	0	2	-2	-27	4	-1
CCOC(=O)N1CCC(NCCNC(=O)c2ccc(Cl)cc2)CC1	-3	91*	6	-3	4	-1
CSc1nc(N2CCN(c3ccccc3Cl)CC2)c2ccccc2n1	7	23	8	1	2	0
Cc1nn(-c2ccccc2)c(N2CCCC2)c1/C=N/NC(=O)c1cccc(S(=O)(=O)Nc2ccc(Cl)cc2)c1	2	52*	8	1	2	-2
O=S(=O)(c1ccc(Cl)c(NC(=S)N/N=C/c2ccc(O)cc2)c1)N1CCOCC1	4	88*	2	-11	8	0
Cc1cccc(-n2nc(C(=O)c3ccco3)cc(-c3nc4ccccc4[nH]3)c2=N)c1	0	100*	3	-26	2	1
CCN1CCN(CCNC(=O)CSCc2nc(-c3ccc(OC)c(OC)c3)oc2C)CC1	-4	88*	5	1	1	/
O=[N+]([O-])c1cccc(S(=O)(=O)c2ccc(NCCO)c([N+](=O)[O-])c2)c1	3	1	11	2	2	1
Cn1cccc/c1=N\c1cccc[n+]1C	73*	/	63*	/	/	3
O=C1CCCC2=C1C(c1ccco1)Nc1ccc(C(=O)c3ccccc3)cc1N2 (centres undefined)	-3	73*	9	-10	30	-3
O=C(Cn1cnc2ccccc2c1=O)NCc1cccs1	-3	-6	3	2	2	-3
Cc1ccc(NC(=O)C2CCCN2S(=O)(=O)c2ccc3c(c2)n(C)c(=O)c(=O)n3C)cc1C (centres undefined)	-2	0	0	-13	3	-2
Cc1cc(C(=O)CN2C(=O)NC3(CCCc4ccccc43)C2=O)c(C)n1C (centres undefined)	-4	7	1	14	2	-3
CCC(=O)n1nc(-c2ccc(Cl)cc2)nc1N	-1	-5	12	-14	3	0
Cc1cc(C(=O)COC(=O)c2ccc[nH]c2=O)c(C)n1C	-3	-8	5	-1	3	-1
